Data published in ChEMBL document CHEMBL1157720, “Development of carbohydrate-derived inhibitors of acid sphingomyelinase” (Bioorg Med Chem, 2010).
Calls of active or inactive are those of the source. The rule behind the calls is not given here.

What was measured:
[1] = molecular target: T1, Sphingomyelin phosphodiesterase 2 (Rattus norvegicus, UniProt Q9ET64); assay: Inhibition of nSMase in rat brain microsomal homogenate by micellar 14C-sphingomyelin assay
T1 sequence (Q9ET64 whole entry): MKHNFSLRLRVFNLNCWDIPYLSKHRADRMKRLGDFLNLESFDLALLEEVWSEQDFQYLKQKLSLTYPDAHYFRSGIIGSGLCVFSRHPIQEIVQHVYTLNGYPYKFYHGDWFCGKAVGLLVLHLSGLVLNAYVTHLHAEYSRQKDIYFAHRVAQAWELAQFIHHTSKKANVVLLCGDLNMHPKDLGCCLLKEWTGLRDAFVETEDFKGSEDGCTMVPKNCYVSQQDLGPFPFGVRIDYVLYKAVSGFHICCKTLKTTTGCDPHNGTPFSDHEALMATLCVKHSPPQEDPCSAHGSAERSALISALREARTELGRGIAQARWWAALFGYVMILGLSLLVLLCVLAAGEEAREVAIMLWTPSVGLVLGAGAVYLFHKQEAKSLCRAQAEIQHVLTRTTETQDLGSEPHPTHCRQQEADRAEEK

[2] = Inhibition of aSMase in rat brain microsomal homogenate by fluorescence assay
[3] = test system: HEK293; assay: Inhibition of dexamethasone-induced apoptosis in HEK293 cells assessed as decrease in DNA fragmentation at 1 to 2 uM after 7 hrs by ELISA; type: functional, cell-based; settings: Homo sapiens
Procedure, shortened: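 HEK-293 cells in medium with BrdU labelling solution (10 µM final) were plated at about 0.5 × 10³ cells/well. After 16 h they were washed and re-fed, then given 10^-8 M dexamethasone plus inhibitor for 7 h. Supernatant went to an anti-BrdU ELISA (secondary antibody, TMB), with absorbance at 370 nm. Quintuplicate.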

[4] = species on record: Rattus norvegicus; settings: Brain, Microsomal

With `CCCCCCS(=O)(=O)OC[C@H]1OC(O)[C@H](OP(=O)(O)O)[C@@H](O)[C@@H]1OP(=O)(O)O` (some centres not stated) the IC50 [1] was greater than 100 µM.

For `CCCCCCCCCCCCS(=O)(=O)OC[C@H]1OC(O)[C@H](OP(=O)(O)O)[C@@H](O)[C@@H]1OP(=O)(O)O` (some centres not stated), the IC50 [2] was 0.44 µM, the Activity [3] was “Active” and the IC50 [1] was greater than 100 µM.

Compound `CCCCCCCCS(=O)(=O)OC[C@H]1OC(O)[C@H](OP(=O)(O)O)[C@@H](O)[C@@H]1OP(=O)(O)O` (some centres not stated) has an IC50 [2] of 2.34 µM and an IC50 [1] greater than 100 µM.

In the case of `CCS(=O)(=O)OC[C@H]1OC(O)[C@H](OP(=O)(O)O)[C@@H](O)[C@@H]1OP(=O)(O)O` (some centres not stated), the IC50 [2] is reported as 39.6 µM and the IC50 [1] is reported as greater than 100 µM.

`O=P(O)(O)OC[C@H]1OC(O)[C@H](OP(=O)(O)O)[C@@H](O)[C@@H]1OP(=O)(O)O` (some centres not stated) showed an IC50 [2] greater than 50 µM.

Compound `O=P(O)(O)OC[C@H]1OC[C@H](OP(=O)(O)O)C[C@@H]1OP(=O)(O)O` has an IC50 [2] greater than 50 µM.

`CCCCCC/C=C\C=C/C/C=C\C/C=C\CCCC(=O)OC(COC(=O)CCCCCCCCCCCCCCCCC)COP(=O)(O)O[C@@H]1[C@H](O)[C@H](OP(=O)(O)O)[C@@H](O)[C@H](OP(=O)(O)O)[C@H]1O` (some centres not stated) showed a Km [4] of 0.53 µM and an IC50 [1] greater than 100 µM.
